Laboratory results as given in ChEMBL document CHEMBL1127501, “TcO(PnA.O-1-(2-nitroimidazole)) [BMS-181321], a new technetium-containing nitroimidazole complex for imaging hypoxia: synthesis, characterization, and xanthine oxidase-catalyzed reduction” (J Med Chem, 1994).

Assays:
[1] = test system: xanthine oxidase; test: Half life for the nitro group loss in xanthine oxidase enzyme assay in 0.2%DMF at 0.1 mM; type: ADME
Summary of the method: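 Anaerobic assay in argon-purged, septum-sealed cuvette: 100 µM nitro compound, 4 mM hypoxanthine, 0.2 units/mL bovine milk xanthine oxidase, 0.1 M phosphate/EDTA pH 7.4, 0.2% DMF final. Nitro absorbance at 326 nm read every 5 min and converted to concentration. Half-life taken from plots of log[% remaining] vs time.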

[2] = molecular target: Xanthine dehydrogenase/oxidase (Bos taurus, UniProt P80457); test: Reaction rate was evaluated for the compound with hypoxanthine as reducing substrate in 5% DMF expressed as nM/min/unit XOD
[3] = test system: xanthine oxidase; test: (§1) Half life for the nitro group loss in xanthine oxidase enzyme assay in 5%DMF at 0.1 mM
[4] = Half life for the nitro group loss in xanthine oxidase enzyme assay in 5 %DMF at 0.1 mM; No rection seen; type: ADME; settings: 100 µM
[5] = Half life for the nitro group loss in xanthime oxidase enzyme assay in 5%DMF with no enzyme control at 0.1 mM; No reaction seen; type: ADME; settings: 100 µM
[6] = Half life for the nitro group loss in xanthime oxidase enzyme assay in 5%DMF with no hypoxanthine control at 0.1 mM; No reaction seen; type: ADME; settings: 100 µM
[7] = as §1; type: ADME; settings: 100 µM
Summary of the method: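 Nitro compound at 100 µM with 4 mM hypoxanthine and 0.2 units/mL cow milk xanthine oxidase, in 0.1 M phosphate/EDTA pH 7.4 containing 5% DMF. Solutions were argon-deoxygenated before the enzyme was injected by gas-tight syringe. Loss of the 326 nm nitroimidazole absorbance was followed by UV/vis, and the half-life derived from the time course.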

Xanthine dehydrogenase/oxidase, sequence (P80457 whole entry): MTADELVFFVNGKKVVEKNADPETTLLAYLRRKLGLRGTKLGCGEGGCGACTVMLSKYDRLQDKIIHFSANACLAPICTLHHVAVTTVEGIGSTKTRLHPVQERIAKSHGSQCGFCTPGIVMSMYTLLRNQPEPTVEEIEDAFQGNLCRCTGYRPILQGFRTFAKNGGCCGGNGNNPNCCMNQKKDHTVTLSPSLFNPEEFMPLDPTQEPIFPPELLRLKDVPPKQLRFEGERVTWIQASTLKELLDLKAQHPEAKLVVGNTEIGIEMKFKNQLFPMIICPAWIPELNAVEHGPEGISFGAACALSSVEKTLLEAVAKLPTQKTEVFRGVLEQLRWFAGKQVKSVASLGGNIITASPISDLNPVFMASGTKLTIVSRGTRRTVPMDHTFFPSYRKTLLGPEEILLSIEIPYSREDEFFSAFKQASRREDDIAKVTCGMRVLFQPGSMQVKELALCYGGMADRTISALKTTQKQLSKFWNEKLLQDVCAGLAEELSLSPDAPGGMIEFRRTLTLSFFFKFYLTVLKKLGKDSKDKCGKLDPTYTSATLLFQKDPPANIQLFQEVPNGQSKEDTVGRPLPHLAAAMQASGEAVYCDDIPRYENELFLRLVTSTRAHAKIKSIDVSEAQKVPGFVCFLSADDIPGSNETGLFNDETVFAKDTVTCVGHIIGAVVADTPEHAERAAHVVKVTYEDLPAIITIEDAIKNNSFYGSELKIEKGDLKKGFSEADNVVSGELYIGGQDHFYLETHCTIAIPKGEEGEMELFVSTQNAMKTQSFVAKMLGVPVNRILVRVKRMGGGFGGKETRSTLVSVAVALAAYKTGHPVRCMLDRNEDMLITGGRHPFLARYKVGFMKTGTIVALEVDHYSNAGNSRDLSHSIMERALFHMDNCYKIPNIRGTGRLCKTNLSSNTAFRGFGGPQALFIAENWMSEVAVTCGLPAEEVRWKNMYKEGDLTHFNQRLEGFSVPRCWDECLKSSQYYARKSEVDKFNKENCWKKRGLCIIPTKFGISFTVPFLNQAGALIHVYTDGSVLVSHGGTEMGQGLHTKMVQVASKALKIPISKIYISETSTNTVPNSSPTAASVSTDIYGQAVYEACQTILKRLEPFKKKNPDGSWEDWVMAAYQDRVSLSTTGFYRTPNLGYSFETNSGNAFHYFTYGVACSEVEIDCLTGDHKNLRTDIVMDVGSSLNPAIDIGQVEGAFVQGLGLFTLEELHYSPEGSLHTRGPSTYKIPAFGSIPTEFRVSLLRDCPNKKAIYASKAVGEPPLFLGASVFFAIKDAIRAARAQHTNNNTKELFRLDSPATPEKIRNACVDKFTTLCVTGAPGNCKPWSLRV

## Cc1ncc([N+](=O)[O-])n1CCO [METRONIDAZOLE]
[1]
  half-life at 100 µM: > 20 h

## COCC(O)Cn1ccnc1[N+](=O)[O-] (stereo not drawn) [MISONIDAZOLE]
[2]
  Rate: 3.7 nM min-1 (unit XOD)-1
[3]
  half-life at 100 µM: 1 h

## TCO(PNAO)
[4]
  T1/2: Not Active

## TcO(PnA.O-1-(2-nitroimidazole))
[5]
  T1/2: Not Active
[6]
  T1/2: Not Active
[7]
  T1/2: 2 h
[2]
  Rate: 1.5 nM min-1 (unit XOD)-1
